Where “and” joins values, the source holds several entries; their conditions need not be identical. Equal entries are not always repeated.
Tested on: HEK-293T
Assay: Multiplex assay against HEK293T;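 for Population Tubulin-Different-Phenotype (%): share of the cells with healthy nuclei that show this phenotype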
Type: toxicity, cell-based
Details: human
How it was run: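 Cells were classed with CellPathfinder machine-learning gating, first as Hoechst high-intensity objects or normal cells, then (normal cells) as healthy, pyknosed or fragmented nuclei, and finally (pyknosed cells) as mitotic or apoptotic. Staining of live cells at seeding used Hoechst33342, BioTracker Green Microtubule Cytoskeleton Dye, MitoTracker Red and Annexin V Alexa Fluor 680, with imaging on a CQ1 microscope at 37°C and 5% CO2 after compound addition. Tubulin, mitochondrial-mass and membrane-permeability phenotypes are per cents of healthy-nucleus cells.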

[1] = 12 h, 1 µM, compound concentration 1 uM, replicate 1
[2] = 12 h, 1 µM, compound concentration 1 uM, replicate 2
[3] = 12 h, 10 µM, compound concentration 10 uM, replicate 1
[4] = 12 h, 10 µM, compound concentration 10 uM, replicate 2
[5] = 24 h, 1 µM, compound concentration 1 uM, replicate 1
[6] = 24 h, 1 µM, compound concentration 1 uM, replicate 2
[7] = 24 h, 10 µM, compound concentration 10 uM, replicate 1
[8] = 24 h, 10 µM, compound concentration 10 uM, replicate 2
[9] = 48 h, 1 µM, compound concentration 1 uM, replicate 1
[10] = 48 h, 1 µM, compound concentration 1 uM, replicate 2
[11] = 48 h, 10 µM, compound concentration 10 uM, replicate 1
[12] = 48 h, 10 µM, compound concentration 10 uM, replicate 2

For CS(=O)(=O)N1CCCC(NC(=O)[C@H](CCC2CCCCC2)NC(=O)c2ccc(CNc3ncnc4c3nnn4-c3ccccc3)cc2)C1 (some centres not stated) [SR-301], the “Population Apoptotic (%)” value [1] was 26% and 51% and 37%, the “Population Fragmented Nuclei (%)” value [1] was 13% and 14% and 15% and the “Population Healthy Nuclei (%)” value [1] was 22% and 17% and 20%. For the same compound, the “Population Hoechst High Intensity Objects (%)” value [1] was 13% and 14%, the “Population Membrane Permeable-Phenotype (%)” value [1] was 8% and 3% and the “Population Mitochondria Different-Phenotype (%)” value [1] was 85% and 84%. For the same compound, the “Population Mitotic Cells (%)” value [1] was 73% and 48% and 62%, the “Population Normal (%)” value [1] was 86% and 85% and the “Population Pyknosed Nuclei (%)” value [1] was 64% and 67%. The “Population Tubulin-Different-Phenotype (%)” value [1] was 46% and 57% and 55%, the “Total Cell Count” value [1] was 584 and 339 and 397 and the “Population Apoptotic (%)” value [2] was 20% and 16% and 18%. For the same compound, the “Population Fragmented Nuclei (%)” value [2] was 5% and 8% and 4%, the “Population Healthy Nuclei (%)” value [2] was 41% and 36% and 50% and the “Population Membrane Permeable-Phenotype (%)” value [2] was 4% and 1% and 5%. For the same compound, the “Population Mitochondria Different-Phenotype (%)” value [2] was 41% and 30%, the “Population Mitotic Cells (%)” value [2] was 79% and 83% and 81% and the “Population Normal (%)” value [2] was 94% and 98% and 96%. The “Population Pyknosed Nuclei (%)” value [2] was 53% and 55% and 45%, the “Population Tubulin-Different-Phenotype (%)” value [2] was 43% and 26% and 29% and the “Total Cell Count” value [2] was 247 and 189 and 243. For the same compound, the “Population Apoptotic (%)” value [3] was 68% and 73%, the “Population Fragmented Nuclei (%)” value [3] was 20% and 14% and 21% and the “Population Healthy Nuclei (%)” value [3] was 6% and 12% and 9%. The “Population Hoechst High Intensity Objects (%)” value [3] was 17%, the “Population Membrane Permeable-Phenotype (%)” value [3] was 10% and the “Population Mitochondria Different-Phenotype (%)” value [3] was 76% and 85% and 86%. The “Population Mitotic Cells (%)” value [3] was 31% and 26%, the “Population Normal (%)” value [3] was 82% and the “Population Pyknosed Nuclei (%)” value [3] was 73% and 68%. The “Population Tubulin-Different-Phenotype (%)” value [3] was 71% and 66%, the “Total Cell Count” value [3] was 404 and 541 and 467 and the “Population Apoptotic (%)” value [4] was 51% and 84% and 91%. For the same compound, the “Population Fragmented Nuclei (%)” value [4] was 9% and 13% and 19%, the “Population Healthy Nuclei (%)” value [4] was 28% and 26% and 20% and the “Population Hoechst High Intensity Objects (%)” value [4] was 8% and 13% and 20%. For the same compound, the “Population Mitochondria Different-Phenotype (%)” value [4] was 43% and 78% and 82%, the “Population Normal (%)” value [4] was 92% and 86% and 79% and the “Population Pyknosed Nuclei (%)” value [4] was 61% and 60%. The “Population Tubulin-Different-Phenotype (%)” value [4] was 43% and 40% and 57%, the “Total Cell Count” value [4] was 225 and 185 and 216 and the “Population Apoptotic (%)” value [5] was 26% and 40% and 55%. For the same compound, the “Population Fragmented Nuclei (%)” value [5] was 18% and 19%, the “Population Healthy Nuclei (%)” value [5] was 19% and 18% and 14% and the “Population Hoechst High Intensity Objects (%)” value [5] was 19% and 18% and 16%. The “Population Membrane Permeable-Phenotype (%)” value [5] was 6% and 5% and 2%, the “Population Mitochondria Different-Phenotype (%)” value [5] was 72% and 77% and 78% and the “Population Mitotic Cells (%)” value [5] was 73% and 60% and 44%. For the same compound, the “Population Normal (%)” value [5] was 80% and 81% and 83%, the “Population Pyknosed Nuclei (%)” value [5] was 61% and 62% and 66% and the “Population Tubulin-Different-Phenotype (%)” value [5] was 48% and 57% and 65%. For the same compound, the “Total Cell Count” value [5] was 594 and 385 and 349, the “Population Apoptotic (%)” value [6] was 29% and 24% and the “Population Fragmented Nuclei (%)” value [6] was 3% and 2% and 6%. For the same compound, the “Population Healthy Nuclei (%)” value [6] was 64% and 67% and 57%, the “Population Hoechst High Intensity Objects (%)” value [6] was 3% and 2% and the “Population Membrane Permeable-Phenotype (%)” value [6] was 3% and 4%. For the same compound, the “Population Mitochondria Different-Phenotype (%)” value [6] was 41% and 43% and 33%, the “Population Mitotic Cells (%)” value [6] was 70% and 75% and the “Population Normal (%)” value [6] was 96% and 97%. For the same compound, the “Population Pyknosed Nuclei (%)” value [6] was 32% and 30% and 36%, the “Population Tubulin-Different-Phenotype (%)” value [6] was 52% and 36% and 34% and the “Total Cell Count” value [6] was 298 and 240 and 293. For the same compound, the “Population Apoptotic (%)” value [7] was 81% and 77% and 85%, the “Population Fragmented Nuclei (%)” value [7] was 28% and 20% and 26% and the “Population Healthy Nuclei (%)” value [7] was 3% and 5%. The “Population Hoechst High Intensity Objects (%)” value [7] was 19% and 18% and 20%, the “Population Membrane Permeable-Phenotype (%)” value [7] was 8% and 9% and 0% and the “Population Mitochondria Different-Phenotype (%)” value [7] was 58% and 77% and 81%. The “Population Mitotic Cells (%)” value [7] was 18% and 22% and 14%, the “Population Normal (%)” value [7] was 80% and 81% and 79% and the “Population Pyknosed Nuclei (%)” value [7] was 68% and 74% and 69%. The “Population Tubulin-Different-Phenotype (%)” value [7] was 33% and 54%, the “Total Cell Count” value [7] was 495 and 531 and 410 and the “Population Apoptotic (%)” value [8] was 96% and 55% and 93%. For the same compound, the “Population Fragmented Nuclei (%)” value [8] was 15% and 11%, the “Population Healthy Nuclei (%)” value [8] was 36% and 42% and 39% and the “Population Hoechst High Intensity Objects (%)” value [8] was 17% and 10% and 14%. The “Population Membrane Permeable-Phenotype (%)” value [8] was 7% and 5% and 11%, the “Population Mitochondria Different-Phenotype (%)” value [8] was 95% and 51% and 90% and the “Population Normal (%)” value [8] was 82% and 89% and 85%. The “Population Pyknosed Nuclei (%)” value [8] was 48% and 45%, the “Population Tubulin-Different-Phenotype (%)” value [8] was 46% and 47% and 74% and the “Total Cell Count” value [8] was 210 and 253 and 187. For the same compound, the “Population Apoptotic (%)” value [9] was 23% and 35% and 54%, the “Population Fragmented Nuclei (%)” value [9] was 21% and 28% and 19% and the “Population Healthy Nuclei (%)” value [9] was 17% and 11% and 15%. For the same compound, the “Population Hoechst High Intensity Objects (%)” value [9] was 22% and 24%, the “Population Membrane Permeable-Phenotype (%)” value [9] was 4% and 5% and the “Population Mitochondria Different-Phenotype (%)” value [9] was 54% and 70% and 71%. For the same compound, the “Population Mitotic Cells (%)” value [9] was 77% and 64% and 45%, the “Population Normal (%)” value [9] was 77% and 75% and the “Population Pyknosed Nuclei (%)” value [9] was 60% and 64%. The “Population Tubulin-Different-Phenotype (%)” value [9] was 39% and 52%, the “Total Cell Count” value [9] was 604 and 398 and 345 and the “Population Apoptotic (%)” value [10] was 20% and 12%. The “Population Fragmented Nuclei (%)” value [10] was 4% and 3%, the “Population Healthy Nuclei (%)” value [10] was 82% and 80% and 81% and the “Population Hoechst High Intensity Objects (%)” value [10] was 4% and 3%. For the same compound, the “Population Membrane Permeable-Phenotype (%)” value [10] was 3% and 1%, the “Population Mitochondria Different-Phenotype (%)” value [10] was 17% and 20% and 18% and the “Population Mitotic Cells (%)” value [10] was 76% and 79% and 87%. For the same compound, the “Population Normal (%)” value [10] was 95% and 96%, the “Population Pyknosed Nuclei (%)” value [10] was 12% and 15% and the “Population Tubulin-Different-Phenotype (%)” value [10] was 41% and 35% and 33%. The “Total Cell Count” value [10] was 527 and 453 and 385, the “Population Apoptotic (%)” value [11] was 90% and 84% and 81% and the “Population Fragmented Nuclei (%)” value [11] was 37% and 29% and 32%. For the same compound, the “Population Healthy Nuclei (%)” value [11] was 2% and 3%, the “Population Hoechst High Intensity Objects (%)” value [11] was 22% and 20% and 23% and the “Population Membrane Permeable-Phenotype (%)” value [11] was 14% and 11%. The “Population Mitochondria Different-Phenotype (%)” value [11] was 71% and 57% and 77%, the “Population Mitotic Cells (%)” value [11] was 9% and 15% and 18% and the “Population Normal (%)” value [11] was 77% and 79% and 76%. For the same compound, the “Population Pyknosed Nuclei (%)” value [11] was 60% and 67% and 64%, the “Population Tubulin-Different-Phenotype (%)” value [11] was 28% and 64% and 55% and the “Total Cell Count” value [11] was 401 and 536 and 484. For the same compound, the “Population Apoptotic (%)” value [12] was 92% and 82% and 60%, the “Population Fragmented Nuclei (%)” value [12] was 15% and 17% and 12% and the “Population Healthy Nuclei (%)” value [12] was 52% and 54% and 64%. For the same compound, the “Population Hoechst High Intensity Objects (%)” value [12] was 16% and 12% and 11%, the “Population Membrane Permeable-Phenotype (%)” value [12] was 4% and 6% and the “Population Mitochondria Different-Phenotype (%)” value [12] was 95% and 91% and 32%. The “Population Normal (%)” value [12] was 83% and 87% and 88%, the “Population Pyknosed Nuclei (%)” value [12] was 32% and 27% and 23% and the “Population Tubulin-Different-Phenotype (%)” value [12] was 46% and 86% and 45%. For the same compound, the “Total Cell Count” value [12] was 209 and 191 and 306.

From ChEMBL document CHEMBL4689842, “EUbOPEN Chemogenomics Library wave 1” (2021)
